Data: article PMC3488162 (The Journal of investigative dermatology, 2012)
Entries after “also recorded” stand apart in the source; their conditions may differ.

Tests used:
C. albicans [1] = experiment: Flow cytometric antimicrobial killing assay; type: cell-based, Candida albicans; conditions: for antifungal activity compared between hGAPDH (2-32), LL-37 and hBD-3: 10 μg/ml each; for depolarized fungal cells in a population: 1:6 diluted Schaedler broth, DiBAC4(3), flow cytometry, means of one representative experiment in triplicate
Method in brief: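 Candida albicans (strains 143, 277, 526 and SC5314; 1.5×10^6 cells) incubated at 37°C in 1:6-diluted Schaedler broth with test peptide or reference antimicrobial peptides at 10 μg/ml, dissolved in 0.01% acetic acid. Solvent-only controls. After 90 min, DiBAC4(3) membrane-potential dye added for 10 min; cells pelleted and resuspended in PBS. Percentage of depolarized cells counted by flow cytometry, 10,000 events per sample.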

E. coli = experiment: Flow cytometric antimicrobial killing assay; type: cell-based, E. coli ATCC 25922; conditions: 90 min, 37°C
Method in brief: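 E. coli ATCC 25922 (1.5×10^6 cells) in 1:6 diluted Schaedler broth at 37°C. Peptides dissolved in 0.01% acetic acid and added at 10 μg/ml; solvent served as viability control. After 90 min, DiBAC4(3) added for 10 min, cells spun and resuspended in PBS. Percentage of depolarised cells counted by flow cytometry over 10 000 events. One representative experiment run in triplicate.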

E. coli BL21 = experiment: Broth microdilution, E. coli BL21; type: cell-based; conditions: data not shown
P. aeruginosa PAO = experiment: Broth microdilution, P. aeruginosa PAO; type: cell-based; conditions: data not shown
[2] = tested on: P. aeruginosa clinical isolate; experiment: Broth microdilution, P. aeruginosa clinical isolate; type: cell-based; conditions: data not shown
C. albicans [3] = experiment: Broth microdilution, C. albicans; type: cell-based, Candida albicans; conditions: data not shown
C. albicans [4] = experiment: Radial diffusion test, C. albicans; type: cell-based, Candida albicans; conditions: different media
Sap2p = Sap2p (Candida albicans, UniProt P0CS83); experiment: Sap inhibition assay, Sap2; type: biochemical, C. albicans; conditions: as stated in abstract
Sequence of Sap2p (P0CS83 57-398): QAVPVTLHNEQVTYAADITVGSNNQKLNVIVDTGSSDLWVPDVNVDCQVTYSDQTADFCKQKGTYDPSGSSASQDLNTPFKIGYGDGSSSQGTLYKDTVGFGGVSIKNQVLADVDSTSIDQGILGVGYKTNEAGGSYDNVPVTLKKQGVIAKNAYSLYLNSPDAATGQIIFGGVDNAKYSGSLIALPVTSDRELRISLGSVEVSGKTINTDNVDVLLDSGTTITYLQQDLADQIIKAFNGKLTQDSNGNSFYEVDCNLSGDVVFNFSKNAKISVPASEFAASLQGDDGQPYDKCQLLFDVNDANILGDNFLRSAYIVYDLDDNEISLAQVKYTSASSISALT

C. albicans SC5314 = experiment: Electron microscopy of C. albicans; type: cell-based, Candida albicans; conditions: 125 μg/ml, 24 h, 37 °C
Method in brief: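 About 10^6 SC5314 cells/ml held with 125 μg/ml test compound for 24 h at 37 °C, beside an untreated control. Pellets fixed in 2.5% glutaraldehyde/2% formaldehyde (0.05 M phosphate, pH 7.3), post-fixed in 1% OsO4 and embedded in glycid ether. Sections of 20–30 nm stained with uranyl acetate and viewed by transmission EM.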

TR146 epithelial cells = experiment: LDH release by uninfected epithelial cells; type: cell-based, human
Method in brief: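 TR146 buccal cells grown in DMEM with 10% FCS at 37°C, 5% CO2. Tests run in antibiotic-free medium with 5, 10, 50, 100 or 125 μg/ml test compound for 12 and 24 h. Damage read as LDH release. Standard LDH samples spiked with 5 and 125 μg/ml test compound checked for assay interference.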

[5] = tested on: RHE (TR146) infected with C. albicans SC5314; experiment: Histology of reconstituted human oral epithelium; type: cell-based; conditions: 125 μg/ml, 18 h after infection with C. albicans SC5314
Method in brief: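 Multilayer oral RHE infected with 2×10^6 C. albicans SC5314 in 3 g/l TSB/10 mM sodium phosphate, pH 7.2. Test compound at 5–125 μg/ml or none, for 12 and 18 h at 37 °C in 5% CO2 with 100% humidity. Light microscopy scored on 50 sections from five sites per epithelium.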

C. albicans cells = type: cell-based, Candida albicans; conditions: external (5 μg/ml) and endogenous peptide; oral RHE, 12 h; immunofluorescence
Method in brief: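 Oral RHE infected with 2×10^6 C. albicans SC5314 in TSB/10 mM sodium phosphate, pH 7.2, with or without 5 μg/ml peptide, for 12 h. Tissue cryofixed; 5-μm sections fixed in PLP, blocked with donkey serum. Stained with affinity-purified rabbit anti-peptide antibody (1:50) and human anti-C. albicans serum (1:60), then Dylight 549/Cy5 secondaries and YOPRO nuclear stain. Confocal imaging at ×400 and ×250.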

C. albicans [6] = experiment: Annexin V-FITC / propidium iodide staining, apoptotic and necrotic marker; type: cell-based, Candida albicans
[7] = tested on: IL-8 secretion of epithelial cells; experiment: IL-8 secretion by epithelial cells; type: cell-based, human; conditions: 5 μg/ml, 12 h, n = 6
Method in brief: (§1)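 Epithelial cells infected or not with C. albicans SC5314, with or without 5 μg/ml test compound, for 12 h. Cytokine in culture supernatants measured by DuoSet sandwich ELISA. Data are means±SD of duplicate assays from three experiments; 2-tailed paired t test, n = 6.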

[8] = tested on: GM-CSF secretion of epithelial cells; experiment: GM-CSF secretion by epithelial cells; type: cell-based, human; conditions: uninfected epithelial cells; 5 μg/ml; 12 h; n = 6
Method in brief: as §1

[9] = tested on: TLR4 mRNA expression of epithelial cells; experiment: Epithelial TLR4 mRNA expression; type: cell-based, human; conditions: 5 μg/ml, 12 h, n = 6
Method in brief: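 Epithelial cells infected or not with C. albicans SC5314, with or without 5 μg/ml test compound, for 12 h. Total RNA extracted; cDNA made from 1 μg RNA with SuperScript III. qPCR run in duplicate using mean Ct, normalised to a housekeeping gene. Data are means±SD of duplicate assays from three experiments; 2-tailed paired t test, n = 6.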

Sap1p = Sap1p (Candida albicans, UniProt P0CY27); conditions: as stated in abstract
Sequence of Sap1p (P0CY27 51-391): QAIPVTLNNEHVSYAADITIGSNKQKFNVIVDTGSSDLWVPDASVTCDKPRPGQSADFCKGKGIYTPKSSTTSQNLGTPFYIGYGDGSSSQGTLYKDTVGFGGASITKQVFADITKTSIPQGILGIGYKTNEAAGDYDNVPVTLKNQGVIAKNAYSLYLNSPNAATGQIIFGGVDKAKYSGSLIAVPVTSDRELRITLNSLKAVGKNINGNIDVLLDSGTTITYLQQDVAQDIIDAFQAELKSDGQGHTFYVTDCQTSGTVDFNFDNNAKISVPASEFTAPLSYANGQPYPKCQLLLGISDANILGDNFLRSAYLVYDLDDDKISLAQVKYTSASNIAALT

Sap = conditions: ref Korting et al., 1999; cited from earlier work
C. albicans [10] = conditions: ref Wu et al., 1999, cited from earlier work
Sap2 = conditions: ref Wu et al., 1999, cited from earlier work
GAPDH = conditions: ref Mookherjee et al., 2009; cited from earlier work
[11] = epithelial cells infected with C. albicans SC5314

With “hBD-3: antimicrobial peptide hBD-3 (Peptide Institute, Osaka, Japan) (GIINTLQKYYCRVRGGRCAVLSCLPKEEQIGKCSTRGRKCCRRKK; UniProt P81534 23-67, looked up) [reference compound]” the “antifungal activity compared between hGAPDH (2-32), LL-37 and hBD-3” value (C. albicans [1]; C. albicans, 90 min, 37°C) was “not significantly different”.

In the case of “GKVKVGVNGFGRIGRLVTRAAFNSGKVDIVA [hGAPDH (2-32)]”, the “dose dependence of antifungal effect” value (C. albicans [1]; C. albicans SC5314, 5, 10, 50, 100 and 125 μg/ml, 90 min) is reported as “dose dependent”, the “effectiveness in killing assay” value (C. albicans [1]; C. albicans, 5 μg/ml) is reported as “not very effective” and the “depolarized fungal cells in a population” value (C. albicans [1]; C. albicans, 10 µg/ml (3.1 µM), 90 min, 37°C) is reported as 45%. The “antifungal activity compared between hGAPDH (2-32), LL-37 and hBD-3” value (C. albicans [1]; C. albicans, 90 min, 37°C) was “not significantly different”, the “depolarized fungal cells in a population” value (C. albicans [1]; C. albicans, 100 µg/ml, 90 min, 37°C) was 90% and the “depolarizing of the fungi in a population” value (C. albicans [1]; two of the four tested C. albicans strains, 10 μg/ml, 90 min, 37°C) was “approximately 50%”. The “sensitivity of C. albicans strains” value (C. albicans [1]; two other of the four tested C. albicans strains, 10 μg/ml, 90 min, 37°C) was “slightly lower sensitivity”, the “antibacterial activity compared with LL-37 and hBD-3” value (E. coli; 10 μg/ml each) was “less active against E. coli” and the antibacterial activity (E. coli; 10 μg/ml, 1:6 diluted Schaedler broth) was “potent antibacterial activity”. For the same molecule, the “growth inhibition (MIC 100%)” value (E. coli BL21) was “micromolar concentrations”, the “growth inhibition (MIC 100%)” value (P. aeruginosa PAO) was “micromolar concentrations” and the “growth inhibition (MIC 100%)” value [2] was “micromolar concentrations”. The “growth inhibition (MIC 100%)” value (C. albicans [3]) was “micromolar concentrations”, the antifungal activity (C. albicans [4]) was “antifungal activity was also demonstrated” and the “ED50, inhibition of Sap activity” value (Sap2p) was 200 µg/mL. The “ultrastructural changes of C. albicans morphology” value (C. albicans SC5314) was “distinct changes of the cell wall, plasma membrane and the cytoplasm; also recorded: enlargement of the fungal cytoplasmic vacuoles, disorganization of the internal organelles and the appearance of yeasts with an empty cytoplasm resembling necrotic ghost cells”, the toxic mucosal effects (TR146 epithelial cells; low concentrations) was “without any toxic mucosal effects” and the “toxicity on mammalian cells” value (TR146 epithelial cells; uninfected epithelial cells, LDH release) was “low toxicity”. The “morphological alterations of infected RHE” value [5] was “far less marked morphological alterations”, the “number of yeast cells on the mucosal surface” value [5] was “decreased” and the “spongiosis and invasion of keratinocytes by yeast cells” value [5] was “inhibited”. The “edema in infected RHE” value ([5]; uppermost keratinocyte layers) was “mild edema”, the “affinity to C. albicans cells” value (C. albicans cells) was “strong affinity” and the “internalization by fungal cells” value (C. albicans cells) was “internalization by the fungal cells”. The “protoplasts with peripheral annexin V-FITC fluorescence (apoptosis)” value (C. albicans [6]; 5 μg/ml, 1 h, 37°, 300 fungal cells) was 31%, the “cellular changes after longer treatment or higher doses” value (C. albicans [6]; treated for longer time with 5 μg/ml or at higher doses) was “cellular changes characteristic of necrosis” and the IL-8 secretion [7, 11] was “even increased”. For the same molecule, the IL-8 secretion ([7]; uninfected epithelial cells) was “increased secretion”, the GM-CSF secretion [8] was “increased secretion” and the TLR4 expression [9, 11] was “increased”. The “TLR4 mRNA expression” value ([9]; uninfected epithelial cells, vs PBS treated controls) was “increased” and the “ED50, inhibition of Sap activity” value (Sap1p) was 160 µg/mL.

In the case of `CC(C)(C)NC(=O)[C@@H]1C[C@@H]2CCCC[C@@H]2CN1C[C@@H](O)[C@H](Cc1ccccc1)NC(=O)[C@H](CC(N)=O)NC(=O)c1ccc2ccccc2n1` [saquinavir], the “inhibition of Sap activity” value (Sap) is given as “inhibit Sap activity”.

For `CC(C)(C)NC(=O)[C@@H]1CN(Cc2cccnc2)CCN1C[C@@H](O)C[C@@H](Cc1ccccc1)C(=O)N[C@H]1c2ccccc2C[C@H]1O` [indinavir], the “inhibition of Sap activity” value (Sap) is given as “inhibit Sap activity”.

In the case of “lysozyme: antimicrobial protein ubiquitous in human mucosal secretions such as saliva”, the “killing of C. albicans” value (C. albicans [10]; higher concentrations) is given as “killing the organism”, the “growth of C. albicans” value (C. albicans [10]) is given as “inhibited the growth” and the “production of Sap” value (Sap2; lower concentrations) is given as “decreasing the production”. For the same molecule, the “secretion of the isoenzyme Sap2” value (Sap2) was “decreased”.

In the case of “LL-37: antimicrobial peptide LL-37 (Innovagen, Lund, Sweden); human cathelicidin (LLGDFFRKSKEKIGKEFKRIVQRIKDFLRNLVPRTES; Antibacterial peptide LL-37; UniProt P49913 134-170, looked up)”, the “GAPDH as mononuclear cell receptor” value (GAPDH) is listed as “GAPDH is relevant for the functioning”.
